Assays:
[1] = biological target: Serine/threonine-protein kinase pim-1 (Homo sapiens) (UniProt P11309); experiment: Inhibition of Pim-1 assessed as residual enzyme activity at 1 uM relative to untreated control
[2] = biological target: Serine/threonine-protein kinase pim-2 (Homo sapiens) (UniProt Q9P1W9); experiment: Inhibition of Pim-2 assessed as residual enzyme activity at 1 uM relative to untreated control
[3] = biological target: Serine/threonine-protein kinase pim-3 (Homo sapiens) (UniProt Q86V86); experiment: Inhibition of Pim-3 assessed as residual enzyme activity at 1 uM relative to untreated control
[4] = biological target: Serine/threonine-protein kinase pim-1 (Homo sapiens) (UniProt P11309); experiment: Inhibition of Pim-1 assessed as residual enzyme activity at 10 uM relative to untreated control
[5] = biological target: Serine/threonine-protein kinase pim-2 (Homo sapiens) (UniProt Q9P1W9); experiment: Inhibition of Pim-2 assessed as residual enzyme activity at 10 uM relative to untreated control
[6] = biological target: Serine/threonine-protein kinase pim-3 (Homo sapiens) (UniProt Q86V86); experiment: Inhibition of Pim-3 assessed as residual enzyme activity at 10 uM relative to untreated control
PC-3 = experiment: Antiproliferative activity against human PC3 cells after 48 hrs by resazurin dye reduction assay; type: functional, cell-based; conditions: PC-3, 48 h
Summary of the method: (§1)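 Cells (human fibroblast primary culture, or PC3, DU145 or PA1 cancer lines) were kept as monolayers in Glutamax MEM with Earle's salts, 10% FCS, pyruvate, nonessential amino acids and gentamicin, at 37 °C in 5% CO2. 5×10^3 cells/well adhered for 16 h, then had 48 h continuous drug exposure (20 mM DMSO stock). Resazurin 25 µg/mL for 1 h; fluorescence ex 530/em 590 nm. IC50 from blank-corrected concentration–survival curves versus control wells.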

DU-145 = experiment: Antiproliferative activity against human DU145 cells after 48 hrs by resazurin dye reduction assay; type: functional, cell-based; conditions: DU-145, 48 h; summary of the method: as §1
PA-1 = experiment: Antiproliferative activity against human PA1 cells after 48 hrs by resazurin dye reduction assay; type: functional, cell-based; conditions: PA-1, 48 h; summary of the method: as §1
[7] = Antiproliferative activity against human fibroblasts after 48 hrs by resazurin dye reduction assay; type: cell-based; conditions: Fibroblast; summary of the method: as §1

Serine/threonine-protein kinase pim-2 (Homo sapiens), sequence (Q9P1W9 whole entry, looked up): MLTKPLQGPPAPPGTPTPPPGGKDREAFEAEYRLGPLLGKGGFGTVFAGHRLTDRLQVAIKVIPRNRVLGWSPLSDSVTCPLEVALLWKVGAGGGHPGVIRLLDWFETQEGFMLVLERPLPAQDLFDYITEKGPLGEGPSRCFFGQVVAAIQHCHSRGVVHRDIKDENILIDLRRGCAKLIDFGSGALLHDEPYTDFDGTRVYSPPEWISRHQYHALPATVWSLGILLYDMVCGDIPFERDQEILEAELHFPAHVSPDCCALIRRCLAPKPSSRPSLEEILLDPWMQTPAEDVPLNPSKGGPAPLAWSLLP
Serine/threonine-protein kinase pim-1 (Homo sapiens), sequence (P11309 whole entry, looked up): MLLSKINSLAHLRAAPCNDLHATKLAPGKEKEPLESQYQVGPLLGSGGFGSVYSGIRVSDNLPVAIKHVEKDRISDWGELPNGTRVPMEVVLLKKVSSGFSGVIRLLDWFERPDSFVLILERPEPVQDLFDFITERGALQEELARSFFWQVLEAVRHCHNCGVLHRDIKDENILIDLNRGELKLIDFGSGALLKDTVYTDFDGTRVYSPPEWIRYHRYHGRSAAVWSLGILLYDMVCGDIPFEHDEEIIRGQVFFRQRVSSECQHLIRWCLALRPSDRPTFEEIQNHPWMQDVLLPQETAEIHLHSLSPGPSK

Structure (SMILES)	Activity [1] [%]	Activity [2] [%]	Activity [3] [%]	Activity [4] [%]	Activity [5] [%]	Activity [6] [%]	IC50 (PC-3) [µM]	IC50 (DU-145) [µM]	IC50 (PA-1) [µM]	IC50 [7] [µM]
O=Cc1c[nH]c2c1ccc1c3cc(-c4ccc(F)cc4)ccc3[nH]c12	65	72	54	15	55	15				
NC(=O)c1c[nH]c2c1ccc1c3ccccc3[nH]c12				9	27	9				
O=S(=O)(c1ccccc1)n1ccc2ccc3c4ccccc4[nH]c3c21	83	65	102	61	62	64				
COc1cccc(-c2ccc3[nH]c4c(ccc5c(C=O)c[nH]c54)c3c2)c1	64	65	46	17	31	12				
OCc1c[nH]c2c1ccc1c3ccccc3[nH]c12	72	46	68	28	47	18				
O=Cc1c[nH]c2c1ccc1c3cc(-c4ccccc4)ccc3[nH]c12	60	68	54	16	53	15				
O=Cc1c[nH]c2c1ccc1c3cc(Br)ccc3[nH]c12	31	82	11	6	53	6	5.9	12.2	2.8	11
O=Cc1c[nH]c2c1ccc1c3cc(-c4ccc(-c5ccccc5)cc4)ccc3[nH]c12	69	67	77	39	70	48				

More lines, main results first:

Activity [1] [%]	Activity [2] [%]	Activity [3] [%]	Activity [4] [%]	Activity [5] [%]	Activity [6] [%]	IC50 (PC-3) [µM]	IC50 (DU-145) [µM]	Structure (SMILES)	IC50 (PA-1) [µM]	IC50 [7] [µM]
69	67	55	12	46	8			Brc1ccc2[nH]c3c(ccc4cc[nH]c43)c2c1		
90	69	72	35	50	21			OCCc1c[nH]c2c1ccc1c3ccccc3[nH]c12		
61	54	20	20	30	7			O=C(c1c[nH]c2c1ccc1c3ccccc3[nH]c12)C(F)(F)F		
79	49	70	28	52	23			O=Cc1c[nH]c2c1ccc1c3cc(-c4ccc(C(F)(F)F)cc4)ccc3[nH]c12		
68	73	77	29	70	31			O=Cc1c[nH]c2c1ccc1c3cc(-c4ccc(OC(F)(F)F)cc4)ccc3[nH]c12		
80	62	74	41	27	21			CCN(CC)C(=O)/C(=N\O)c1c[nH]c2c1ccc1c3ccccc3[nH]c12		
39	59	26	6	32	6			O=Cc1c[nH]c2c1ccc1c3cc(-c4ccc(F)cc4F)ccc3[nH]c12		

Reference: ChEMBL document CHEMBL1154186, “Synthesis, kinase inhibitory potencies, and in vitro antiproliferative evaluation of new Pim kinase inhibitors” (J Med Chem, 2009)
